How the values were obtained:
Rattus norvegicus [1] = test: Elimination half life in Sprague-Dawley rat assessed as tenofovir level at 30 mg/kg, po administered daily for 7 days measured on day 7; type: ADME, organism-based; design: dose 30 mg/kg, route oral; conditions: in vivo, 168 h
Outline: (§1)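 Oral once daily for 7 days, vehicle or 10, 30 or 100 mg/kg/day, Sprague-Dawley rats 8-12 weeks old, not fasted. Plasma sampled 0.5, 1, 2, 4, 12, 24 h after dosing on days 1 and 7 (1 rat/sex/time point). CMX157 and tenofovir measured by HPLC-MS/MS, LOQ 1 ng/ml (values below set to zero). Noncompartmental analysis; Cmax/Tmax by direct observation, AUC by linear-log trapezoidal rule.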

Rattus norvegicus [2] = test: Tmax in Sprague-Dawley rat assessed as tenofovir level at 100 mg/kg, po administered daily for 7 days measured on day 1; type: ADME, organism-based; design: dose 100 mg/kg, route oral; conditions: in vivo, 168 h; outline: as §1
[3] = Selectivity index, ratio of CC50 for human MT2 cells to EC50 for HIV1 LAI; type: toxicity, cell-based; conditions: read-out: Ratio CC50/EC50
Rattus norvegicus [4] = test: Elimination half life in Sprague-Dawley rat assessed as tenofovir level at 10 mg/kg, po administered daily for 7 days measured on day 1; type: ADME, organism-based; design: dose 10 mg/kg, route oral; conditions: in vivo, 168 h
Outline: (§2)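 Sprague-Dawley rats (3/sex/group), about 8 to 12 weeks old and not fasted, got vehicle or 10, 30 or 100 mg/kg/day orally once daily for 7 days. Blood was drawn at 0.5, 1, 2, 4, 12 and 24 h after dosing on days 1 and 7 (1 rat/sex/time point). Plasma was deproteinized, then HPLC-MS/MS (LOQ 1 ng/ml, values below set to zero). Noncompartmental analysis, AUC by linear-log trapezoidal rule.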

Rattus norvegicus [5] = test: Tmax in Sprague-Dawley rat assessed as tenofovir level at 30 mg/kg, po administered daily for 7 days measured on day 7; type: ADME, organism-based; design: dose 30 mg/kg, route oral; conditions: in vivo, 168 h; outline: as §1
Hepatitis B virus [6] = test: Antiviral activity against HBV in human HepAD38 cells assessed as intracellular viral DNA levels treated for 3 days measured on day 6 […] by RT-PCR; type: functional, organism-based
Outline: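 HepAD38 cells seeded at 5 x 10^5/well, grown 2-3 days with 0.3 µg/ml tetracycline, then induced by PBS wash and tetracycline/G418-free medium with or without compound at 37°C, 5% CO2. Medium changed after 3 days. Intracellular HBV DNA measured on day 6 postinduction by TaqMan real-time PCR against a plasmid standard curve, given as % of mock.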

Rattus norvegicus [7] = test: Elimination half life in Sprague-Dawley rat assessed as tenofovir level at 100 mg/kg, po administered daily for 7 days measured on day 1; type: ADME, organism-based; design: dose 100 mg/kg, route oral; conditions: in vivo, 168 h; outline: as §1
Rattus norvegicus [8] = test: AUC (0 to infinity) in Sprague-Dawley rat assessed as tenofovir level at 100 mg/kg, po administered daily for 7 days measured on day 1; type: ADME, organism-based, Plasma; design: time infinity, dose 100 mg/kg, route oral; conditions: in vivo, 168 h; outline: as §1
Rattus norvegicus [9] = test: Tmax in Sprague-Dawley rat assessed as tenofovir level at 100 mg/kg, po administered daily for 7 days measured on day 7; type: ADME, organism-based; design: dose 100 mg/kg, route oral; conditions: in vivo, 168 h; outline: as §1
Rattus norvegicus [10] = test: Elimination half life in Sprague-Dawley rat assessed as tenofovir level at 10 mg/kg, po administered daily for 7 days measured on day 7; type: ADME, organism-based; design: dose 10 mg/kg, route oral; conditions: in vivo, 168 h; outline: as §1
[11] = Cytotoxicity against human PBMC by XTT assay; type: cell-based
Outline: (§3)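 Fresh human PBMCs, seronegative for HIV and HBV, infected with HIV-1 clade B HT/92/599. Antiviral read-out by reverse transcriptase reduction; cytotoxicity by XTT staining. EC50, CC50 and CC50/EC50 taken from data plots, given as mean ± standard deviation of triplicate determinations.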

[12] = Selectivity index, ratio of CC50 for human HepG2(2.2.15) cells to EC50 for HBV
Rattus norvegicus [13] = test: AUC (0 to infinity) in Sprague-Dawley rat assessed as tenofovir level at 100 mg/kg, po administered daily for 7 days measured on day 7; type: ADME, organism-based, Plasma; design: time infinity, dose 100 mg/kg, route oral; conditions: in vivo, 168 h; outline: as §1
Rattus norvegicus [14] = test: AUC (0 to infinity) in Sprague-Dawley rat assessed as tenofovir level at 30 mg/kg, po administered daily for 7 days measured on day 1; type: ADME, organism-based, Plasma; design: time infinity, dose 30 mg/kg, route oral; conditions: in vivo, 168 h; outline: as §2
Rattus norvegicus [15] = test: Elimination half life in Sprague-Dawley rat assessed as tenofovir level at 30 mg/kg, po administered daily for 7 days measured on day 1; type: ADME, organism-based; design: dose 30 mg/kg, route oral; conditions: in vivo, 168 h; outline: as §1
Rattus norvegicus [16] = test: Elimination half life in Sprague-Dawley rat assessed as tenofovir level at 100 mg/kg, po administered daily for 7 days measured on day 7; type: ADME, organism-based; design: dose 100 mg/kg, route oral; conditions: in vivo, 168 h; outline: as §1
[17] = test system: Human immunodeficiency virus 1; test: Antiviral activity against HIV1 LAI in human MT2 cells assessed as inhibition of p24 antigen production by ELISA; type: functional, organism-based; conditions: Human immunodeficiency virus 1, LAI
Outline: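 MT-2 cells in RPMI 1640 with 10% FBS and 10 mM HEPES, infected with HIV-1 LAI at MOI 0.001 TCID50/cell. Incubated with threefold serial dilutions, three wells per dilution. EC50 taken as the concentration inhibiting p24 antigen production by 50%.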

Rattus norvegicus [18] = test: AUC (0 to infinity) in Sprague-Dawley rat assessed as tenofovir level at 10 mg/kg, po administered daily for 7 days measured on day 7; type: ADME, organism-based, Plasma; design: time infinity, dose 10 mg/kg, route oral; conditions: in vivo, 168 h; outline: as §1
[19] = Cytotoxicity against human MT2 cells; type: cell-based
Outline: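 MT-2 cells in RPMI 1640 with 10% FBS and 10 mM HEPES, exposed to threefold serial drug dilutions. CC50 calculated from cell counts and viability.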

[20] = Cytotoxicity against human HepG2 cells by MTS assay; type: cell-based; conditions: human, HepG2 cells
Outline: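 Exponentially growing HepG2 cells (parent hepatoma line); cytostatic effect measured by MTS method.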

[21] = Selectivity index, ratio of CC50 for human PBMC to EC50 for HIV1 clade B HT/92/599 isolate; outline: as §3
Rattus norvegicus [22] = test: Tmax in Sprague-Dawley rat assessed as tenofovir level at 10 mg/kg, po administered daily for 7 days measured on day 1; type: ADME, organism-based; design: dose 10 mg/kg, route oral; conditions: in vivo, 168 h; outline: as §1
Rattus norvegicus [23] = test: AUC (0 to infinity) in Sprague-Dawley rat assessed as tenofovir level at 30 mg/kg, po administered daily for 7 days measured on day 7; type: ADME, organism-based, Plasma; design: time infinity, dose 30 mg/kg, route oral; conditions: in vivo, 168 h; outline: as §1
[24] = Selectivity index, ratio of CC50 for human HepG2 cells to EC50 for HBV
Rattus norvegicus [25] = test: AUC (0 to infinity) in Sprague-Dawley rat assessed as tenofovir level at 10 mg/kg, po administered daily for 7 days measured on day 1; type: ADME, organism-based, Plasma; design: time infinity, dose 10 mg/kg, route oral; conditions: in vivo, 168 h; outline: as §1
[26] = test system: Human immunodeficiency virus 1; test: Antiviral activity against HIV1 clade B HT/92/599 isolate in human PBMC assessed as reduction in reverse transcriptase; type: functional, organism-based; conditions: Human immunodeficiency virus 1, clade B; outline: as §3
[27] = Cytotoxicity against human HepG2(2.2.15) cells after 24 hrs by neutral red uptake assay; type: cell-based; conditions: human, HepG2 2.2.15 cells
Outline: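 Confluent 2.2.15 cells given nine daily treatments. Neutral red uptake read by absorbance of internalized dye 24 h after the last treatment, three cultures per concentration.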

Hepatitis B virus [28] = test: Antiviral activity against HBV in human HepG2(2.2.15) cells assessed as viral DNA levels treated for 9 days measured after 24 hrs; type: functional, organism-based
Outline: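 Confluent 2.2.15 cells in RPMI 1640 with 2% FBS, given nine consecutive daily doses with daily medium change (six cultures per concentration on two replicate plates). HBV DNA quantified by blot hybridization 24 h after the last treatment.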

Rattus norvegicus [29] = test: Tmax in Sprague-Dawley rat assessed as tenofovir level at 10 mg/kg, po administered daily for 7 days measured on day 7; type: ADME, organism-based; design: dose 10 mg/kg, route oral; conditions: in vivo, 168 h; outline: as §1
Rattus norvegicus [30] = test: Tmax in Sprague-Dawley rat assessed as tenofovir level at 30 mg/kg, po administered daily for 7 days measured on day 1; type: ADME, organism-based; design: dose 30 mg/kg, route oral; conditions: in vivo, 168 h; outline: as §1

SMILES: C[C@H](Cn1cnc2c(N)ncnc21)OCP(=O)(O)O [TENOFOVIR ANHYDROUS]
- beta t1/2 (Rattus norvegicus [1]): 7.6 h
- Tmax (Rattus norvegicus [2]): 12 h
- selectivity ratio [3]: > 154
- beta t1/2 (Rattus norvegicus [4]): 10.9 h
- Tmax (Rattus norvegicus [5]): 4 h
- EC50 (Hepatitis B virus [6]): 2.25 µM
- beta t1/2 (Rattus norvegicus [7]): 7.2 h
- AUC (Rattus norvegicus [8]): 3639.5 ng·h/mL
- Tmax (Rattus norvegicus [9]): 12 h
- beta t1/2 (Rattus norvegicus [10]): 9.2 h
- CC50 [11]: 1270 µM
- Ratio CC50/EC50 [12]: >41.7
- AUC (Rattus norvegicus [13]): 7373.4 ng·h/mL
- AUC (Rattus norvegicus [14]): 1808.1 ng·h/mL
- beta t1/2 (Rattus norvegicus [15]): 10.1 h
- beta t1/2 (Rattus norvegicus [16]): 9 h
- EC50 [17]: 0.65 µM
- AUC (Rattus norvegicus [18]): 1226.9 ng·h/mL
- CC50 [19]: > 100 µM
- CC50 [20]: > 100 µM
- Ratio CC50/EC50 [21]: 396
- Tmax (Rattus norvegicus [22]): 2 h
- AUC (Rattus norvegicus [23]): 2790.5 ng·h/mL
- Ratio CC50/EC50 [24]: >133
- AUC (Rattus norvegicus [25]): 775.2 ng·h/mL
- EC50 [26]: 3.2 µM
- CC50 at 24 h [27]: > 300 µM
- EC50 (Hepatitis B virus [28]): 7.2 µM
- Tmax (Rattus norvegicus [29]): 2.4 h
- Tmax (Rattus norvegicus [30]): 4 h
